Data on two molecules can be found in paper PMC7034278 (Neural Regeneration Research, 2019).

Experiment [1] deals with neural cell adhesion molecule L1. Description: L1 immunofluorescence staining, H2O2-stressed SK-N-SH cells. The experiment is classed as cell-based, human. Particulars: 250 μM H2O2, 2 h, in comparison with the control group. A digest of the protocol:
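SK-N-SH cells were seeded at 1 × 10^4 per well, given 250 μM H2O2 for 2 h, then cultured 48 h (peptide arms at 20 μg/mL). Cells were fixed in 4% formaldehyde for 10 min and blocked with 10% donkey serum for 40 min. Anti-L1 mouse monoclonal (1:200) was applied overnight at 4°C, then Alexa 488 secondary (1:500) for 1 h, with DAPI mounting. Confocal L1 intensity was measured.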

Experiment [2] has as its system mouse cerebellar granule neurons. Nature of the experiment: Neurite outgrowth assay, H2O2-stressed cerebellar granule neurons. The class given is cell-based. To be noted: 250 μM H2O2, 2 h, in comparison with the vehicle control group. The method, boiled down: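 Primary cerebellar granule neurons from C57BL/6 mice were seeded at 2 × 10^4 cells on poly-D-lysine in Neurobasal A without B-27. They received 250 μM H2O2 for 2 h, then 24 h culture (peptide arms at 20 μg/mL). Cells were fixed in 4% formaldehyde and stained with crystal violet. Neurites at least one soma diameter long and free of cell contact were measured at 40×, about 50 cells per group. Three repeats.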

Experiment [3] deals with SK-N-SH human neuroblastoma cells. To be noted: previous study; ref Zhang et al., 2017; cited from earlier work.
For experiment [4] the test system is unchanged. Nature of the experiment: Cell viability assay. The experiment is classed as cell-based. To be noted: 250 μM H2O2, 2 h, in comparison with the vehicle control group. The method, boiled down:
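SK-N-SH neuroblastoma cells were seeded at 1 × 10^4 per well and exposed to 250 μM H2O2 for 2 h. They were then cultured a further 48 h; peptide arms received 20 μg/mL. CCK-8 reagent was added for 2 h at 37°C, and absorbance was read at 490 nm. Five repeats; mean ± SEM; one-way ANOVA with Bonferroni post-hoc test.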

A further experiment relates to Sambucus nigra lectin. Nature of the experiment: Competition ELISA. To be noted: by phage binding and competition ELISA. In general terms: In an ELISA, binding on a coated surface is turned into a signal by an enzyme label.

Consider `OO` [H2O2], for which the “L1 expression after H2O2 alone” value in experiment [1] is “reduced L1 expression”. In experiment [2], the “neurite length after H2O2 alone” value is “reduced the lengths of neurites”. The “cell viability of SK-N-SH cells in response to H2O2” value in experiment [3] was “decreased in a dose- and time-dependent manner”. In addition, the “survival of SK-N-SH cells after H2O2 alone” value in experiment [4] is listed as “reduced survival”.

Turning to H-PRHGKKPTNKRK-OH [mimetic peptide], in the experiment with Sambucus nigra lectin, the “affinity to Sambucus nigra lectin” value is given as “high affinity”.
